For test [1], the target named is T1, Hypoxia inducible factors; HIF-1-alpha, HIF-2-alpha (Homo sapiens, UniProt Q16665+Q99814). Description: Inhibition of HIF1-mediated induction of Glut-1 mRNA expression in hypoxia-stimulated human T47D cells at 0.3 to 3 uM after 16 hrs by RT-PCR analysis. It counts as cell-based.
Test [2] has as its target T1, Hypoxia inducible factors; HIF-1-alpha, HIF-2-alpha. The test is described as follows: Inhibition of HIF1-mediated induction of cellular VEGF protein in hypoxia-stimulated human T47D cells at 0.3 uM after 16 hrs by ELISA. Format: cell-based.
For test [3] the target is unchanged. Description: Inhibition of HIF1-mediated induction of secreted VEGF protein in hypoxia-stimulated human T47D cells at 0.3 uM after 16 hrs by ELISA. Format: cell-based.
Test [4] has the same target. The test is described as follows: Inhibition of HIF1-mediated induction of cellular VEGF protein in human T47D cells at 3 uM after 16 hrs by ELISA under normoxic condition. It counts as cell-based.
The target is the same in test [5]. The test is described as follows: Inhibition of HIF1-mediated induction of secreted VEGF protein in human T47D cells at 3 uM after 16 hrs by ELISA under normoxic condition. Format: cell-based.
The test system of test [6] is T47D. The test is described as follows: Inhibition of HIF1alpha protein accumulation under hypoxic condition in human T47D cells at 3 uM after 4 hrs by Western blot analysis. It counts as functional, cell-based.
For test [7], the system named is T47D. The test is described as follows: Inhibition of HIF1beta protein accumulation under hypoxic condition in human T47D cells at 3 uM after 4 hrs by Western blot analysis. It counts as functional, cell-based.
For test [8], the system named is T47D. The test is described as follows: Inhibition of 1, 10-phenanthroline-induced HIF1beta protein accumulation in human T47D cells at 3 uM after 4 hrs by Western blot analysis. It counts as functional, cell-based.
The test system of test [9] is T47D. Description: Inhibition of cellular respiration in human T47D cell at 0.03 to 1 uM by oxygen consumption assay. Format: functional, cell-based. In a few lines: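 Oxygen consumption of intact T47D cells measured with a Clark-type electrode, in serum-free DMEM/F12 at 30 °C.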
For test [10], the system named is T47D. Description: Inhibition of cellular respiration in human T47D cells at 0.3 uM by oxygen consumption assay in presence of complex 1 substrate malate and pyruvate. Format: functional, cell-based. In outline: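 Permeabilized T47D cells, oxygen consumption measured by Clark-type electrode. Complex I respiration started with malate plus pyruvate; succinate added as complex II substrate.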

In test [11] the target is Serine/threonine-protein kinase mTOR (Homo sapiens) (UniProt P42345). Description: Inhibition of mTOR-mediated rpS6 phosphorylation on Ser 235/236 in human T47D cells at 1 to 10 uM after 30 mins by Western blotting. It counts as cell-based.
The target is the same in test [12]. The test is described as follows: Inhibition of mTORC1-mediated eIF4E phosphorylation on Ser 209 in human T47D cells at 1 to 10 uM after 30 mins by Western blotting. It counts as cell-based.
The target is the same in test [13]. Description: Inhibition of mTOR in human T47D cells assessed as eEF2 hyperphosphorylation on Ser 56 at 1 to 10 uM after 30 mins by Western blotting. It counts as cell-based. In a few lines:
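Cells seeded at 0.8 × 10^6 per well, exposed 30 min at 37 °C, 5% CO2, in DMEM/F12 with 5% FBS. Lysed in modified RIPA (pH 7.6) with protease and phosphatase inhibitors; 40 µg protein run on 4–20% gels, nitrocellulose transfer. Phospho-specific and total eIF2α/eEF2 primaries at 1:1,000, HRP anti-rabbit at 1:2000, chemiluminescence on film.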

Activity calls are given as the source filed them. No cut-off for these calls is given here.

With `CC(C)CC(=O)O[C@@H]1CC[C@]2(C)[C@H]3CC[C@]45C[C@]4(CC[C@@H]5[C@@H]4C[C@H]([C@@H]5OC5(C)C)OC4O)[C@]3(C)[C@H](O)C[C@H]2C1(C)C` (stereo partly drawn) [SKIMMIAREPIN A], the inhibition result (in test [1]; in [2]; in [3]; with T47D [6]; with T47D [10]) was “Active” throughout. For the same compound, the inhibition entry (in test [4]; in test [5]; with T47D [7]; in the test on T47D [8]; in test [11]; in test [12]) was “inactive” throughout. Moreover, in the test with T47D [9], the inhibition entry is “Dose-dependent effect”. In addition, the Activity entry in [13] was “Dose-dependent effect”.
